Test results from the EternaBench riboswitch data.

Test system: MS2 coat protein
Experiment: apparent Kd, MS2 coat protein; higher = weaker binding; RNA-MaP array; FMN 200 µM where present
Procedure, shortened: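 Binding was read on Illumina sequencing-chip clusters where stalled E. coli RNA polymerase had transcribed each design. A titration of SNAP-549-labelled MS2 coat protein began at 0.7 or 1.5 nM and doubled to 3 µM, once without ligand and once with constant ligand, in 100 mM Tris-HCl pH 7.5, 80 mM KCl, 4 mM MgCl2, BSA, DTT, yeast tRNA and Tween-20. The apparent Kd is the median of filtered per-cluster binding-curve fits, based on green signal normalised to red-channel RNA signal and control-cluster median Fmax.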

[1] = designed as: OFF switch for flavin mononucleotide, no ligand
[2] = ligand present: flavin mononucleotide, designed as: OFF switch for flavin mononucleotide
[3] = designed as: ON switch for flavin mononucleotide, no ligand
[4] = ligand present: flavin mononucleotide, designed as: ON switch for flavin mononucleotide

Sequence	apparent Kd [1]	apparent Kd [2]	apparent Kd [3]	apparent Kd [4]
GCGUGGUUCUAGAAGGUGCUAGCGAUAAGCUAGCAAGGAUAUAGACAUGAGGAUCACCCAUGUCUUAAAGAAAUGGACACACGC	5.04 nM	5.55 nM		
UCCUUGUCCUGAGGAUAUCCGUGGUUCCCGAAAGGAGAAGGCAGGACAUGAGGAUCACCCAUGUACCCAGAUAUCGUACAGAGA	50.4 nM	360 nM		
AUGCCAGAAGGAUAUACAUGAGGAUCACCCAUGUCAUGUUUGAUUCGCCCGCAGGGCUGUAGAAGGUCUGGCAU	65.2 nM	543 nM		
GAUCGCCAUGUCAGGAUAUCUUGUAUACCCACGUUAGAGAAGGGACAUGAGGAUCACCCAUGUACCCUGGUUUU		16.4 nM		
AAUUUAAUACAUGAGGAUCACCCAUGUAAAUUAAUUAAGAUCAAGGAUAUCAGCUCGAUUAGAGCUGAGAAGGUGAUCACAUGU			368 nM	99.4 nM
CUAAAUCAUGUAGGAUAUGCAUGGCGAAGCUACGCAGAAGGACAUGAGGAUCACCCAUGUCAGAACGUCUGCGUUCAGACGUUG	17.7 nM	58 nM		
GGCAGACAUGAGGAUCACCCAUGUCGGCCGUUAGGAGGAUAUCGGUGAUAUCUGUCUCGCCGAGAAGGUUUAAUUA			11.5 nM	12.1 nM
GGUACUCAAAGAGUAUCAAUACGAACAUGAGGAUCACCCAUGUAGGAUAUGCUACUCAAAGAGUAGCAGAAGGACAUGUGCCUA	16.2 nM	91.3 nM		
AUCAGCUCGUCAGGAUAUAUAUCACUGCUUCGGCAGUGUAUUAAGAUCACAUGAGGAUCACCCAUGUAGAAGGGACGAGCUGAU	16.8 nM	20.2 nM		
UAAGAUUAUUGAGGAUAUGGUAAUUUUUAUUAACCAGAAGGCAAACUCAACAUGAGGAUCACCCAUGUAUAAAGGGUAUUAGUU	68 nM	63.4 nM		
GAGCUGUGAGGAUAUACAUGAGGAUCACCCAUGUUAAGGAAGUCGGGAUUAAUUUAGUGUAGAAGGCACUUAUU	39.9 nM	41.6 nM		
GACUAGGCAGGAUAUACAUGAGGAUCACCCAUGUGUCUGCGAUAGGCACGUGAUUACUGUAGAAGGGCCUUGAC		44.1 nM		
GUCAUUGACAAGAAGGCAAACAUGAGGAUCACCCAUGUUCUGCAUGUAUAUUGAGGAUAUUGCCAAUGCAUGAGGAUCACCCAG	11.7 nM	20.2 nM		
UGUUGUAUUACAGGAUAUCUAUUAUUUUUAGUUAGAGAAGGGUAUUCACAUGAGGAUCACCCAUGUAUAUACGAGGAAGUUGUG			43.5 nM	44.3 nM
AGGAAACAUGAGGAUCACCCAUGUAAAGAAGGGUGAGGAUAUACAAAGAAAAGAAAGAAAGUAGAAGGCACAAAAG			556 nM	635 nM
GUGACGAUGUAAGGAUAUGCUGAGGAUAACUCAGCAGAAGGUACAUGAGGAUCACCCAUGUAAAUAAUAAGAAAUAAACGUCAC	16.6 nM	24.1 nM		
UUACUCAUGUAAGGAUAUGCAGCCGAAACGGCUGCAGAAGGUACUAUAAUACAUGAGGAUCACCCAUGUAAAAUAAAUAAAGUC			26.1 nM	16.9 nM
AGAUGGCGAGGAUAUACAUGAGGAUCACCCAUGUGAAGAUAAAGAGUGAGGAAGAAAAGUAGAAGGCGCUGUCA	123 nM	506 nM		
GCCAGUUAUGUAGGAUAUGCGCGGCGAGCCUGAGCAGAAGGACAUGAGGAUCACCCAUGUGUUGCGGUCUGAGUACUGAUCGCU	30.1 nM	155 nM		
UGGUACAUGGGAGGAUAUGGGUUGAUAACAUGAGGAUCACCCAUGUUAAAUAAGCCGAGAGGCUACUAGAAGGCCCAUGUACCU			819 nM	28.9 nM
CAUUUACAGGGAGGAUAUACAUGAGGAUCACCCAUGUCAUCAUACGAUAUUUCUUUUGUAUGAGUGUAGAAGGCCCAACUACCA	10.2 nM	12 nM		
AGAAAGGCAGGAUAUACAUGAGGAUCACCCAUGUUAAGAAAGACGGAAACGUCAAGAAGUAGAAGGGCCAAGAA	23.4 nM	21.1 nM		
GACUGAUUACAGAAGGUGUAAGACAUGAGGAUCACCCAUGUGAUAUAGGGUAUAUUUGAAUAUAACAAGGAUAUGUAUAAAUCA			102 nM	60.4 nM
